Screens as filed in PubChem BioAssay.
UCH37 inh = blocks the human deubiquitinase UCH37 | purified proteasome/UCH37, Ub-AMC cleavage fluorescence | inhibition, % (no concentration beside the values) | hit rate 0.33% among 330,000 | AID 588478;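 active = mean inhibition over replicate wells above about 20%, limit read from the data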;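 note: 0% = compound-free wells with enzyme and 100% = wells lacking proteasome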
Target sequence (Q9Y5K5 whole entry, looked up): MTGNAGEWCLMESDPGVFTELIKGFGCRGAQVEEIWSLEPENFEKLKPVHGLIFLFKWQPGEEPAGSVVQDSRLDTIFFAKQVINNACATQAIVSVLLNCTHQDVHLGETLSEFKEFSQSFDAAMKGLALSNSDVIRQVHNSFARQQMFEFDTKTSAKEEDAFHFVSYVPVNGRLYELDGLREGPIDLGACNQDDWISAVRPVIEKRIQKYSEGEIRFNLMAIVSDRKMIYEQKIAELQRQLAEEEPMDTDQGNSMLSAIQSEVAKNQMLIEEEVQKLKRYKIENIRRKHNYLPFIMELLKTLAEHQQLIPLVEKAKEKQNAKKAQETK
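Material: Human UCH37 enzyme supplied as purified proteasome complex | Schedule: 30 min preincubation with enzyme, 25 min cleavage at room temperature | Detection: AMC fluorescence 355/460 nm | Measure: % inhibition of Ub-AMC cleavage fluorescence | Controls: Wells without proteasome as full block, compound-free enzyme plus substrate as uninhibited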
CTSL1 counter = blocks F. hepatica cathepsin L1 in PFM18AAP counter-screen; hit rate 0.49% among 300,000; recombinant F. hepatica cathepsin L1, Z-Leu-Arg-MCA fluorescence; inhibition, % at 5.96 µM;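 active = inhibition above the mean of all tested compounds plus 3 SD, set per screening campaign, cut at about 17% in these data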;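 note: 0% = plate median of test compound wells and 100% = 1 µM Z-Phe-Ala-diazomethylketone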
CHOP inh = inhibitors of CHOP induction in ER stress response; CHO-K1 CHOP-promoter luciferase, tunicamycin-induced, 15-18 h; inhibition, % at 10 µM; hit rate 3.8% among 220,000; AID 2732;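 active = compounds that reduced the stress-induced luciferase reporter signal by more than about 70% of percent inhibition, limit read from the data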;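 note: 0% = tunicamycin plus vehicle and 100% = wells without tunicamycin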
UPR XBP1 act = activators of adaptive arm of unfolded protein response (XBP1) | CHO-XBP1 luciferase reporter, IRE1-XBP1 UPR activation, luminescence; percent of tunicamycin response, DMSO as zero | activation, % at 20 µM | hit rate 0.33% among 330,000;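 active = versus positive control, 20 µM dose yields 30% or more activation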;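 note: 100% = tunicamycin at 10 µg/mL and 0% = DMSO only wells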
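Assay system: CHO-XBP1 luciferase reporter cells; Schedule: 6 h treatment, 37 °C; Detection: glow luminescence from Steady-Glo reagent; Benchmarks: high control tunicamycin 10 µg/mL final, low control DMSO vehicle only.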
UPR CHOP act = apoptotic UPR (CHOP) activation; CHO-CHOP luciferase reporter, luminescence; percent of tunicamycin response over DMSO baseline; activation, % at 10 µM; AID 449763; hit rate 0.34% among 330,000;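 active = at 10 µM dose, activation of 40% or more, normalized to positive control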;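 note: 100% = tunicamycin at 10 µg/mL and 0% = DMSO alone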
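System: CHO-CHOP luciferase reporter cell line; amount: 500 cells/well; buffer or medium: F12 medium containing 10% fetal bovine serum; incubation: 6 h compound exposure at 37 °C after overnight seeding; measured by: luciferase luminescence after 10 min with Steady-Glo reagent; evaluation: % reporter activation, DMSO baseline versus tunicamycin full activation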
* marks the source's active call; other numbers are inactive results; x = not tested or not shown. The sample as a whole holds a higher share of hits than the screen did.

SMILES | UCH37 inh | CTSL1 counter | CHOP inh | UPR XBP1 act | UPR CHOP act
CC(=O)N1N=C(c2ccc(C)cc2)OC1c1ccc(C(C)C)cc1 (stereo not drawn) | 3 | 4 | 61 | 0 | 4
CCOc1ccc(-c2[nH]ncc2Oc2ccccc2OCC)c(O)c1 | 0 | 2 | 80* | 3 | -1
CCOC(=O)C1=C(Cn2cnc3ccccc32)NC(=O)NC1c1cc(C)ccc1C (stereo not drawn) | 1 | 0 | 89* | -5 | -5
O=C(NN=Cc1ccccc1F)c1cccc(NC(=O)c2ccccc2Cl)c1 | 2 | x | x | x | x
Cc1cc(C)c(C#N)c(N2CCN(CCOc3ccc(Cl)cc3)CC2)n1 | -1 | -1 | 75* | -3 | -2
O=C(NN=Cc1ccccc1OCc1ccccc1)c1cccnc1 | 1 | x | x | x | x
COc1cc(C=NN=C2SC(CC(=O)O)C(=O)N2c2ccc(O)cc2)ccc1O (stereo not drawn) | 3 | x | x | x | x
CC(=NNC(=S)Nc1ccc(C)cc1)c1cccc(N)c1 | -17 | x | x | x | x
CC(CC1(O)C(=O)N(C)c2ccccc21)=NO (stereo not drawn) | 3 | x | x | x | x
CC1CCC(C(C)C)C(OC(=O)CSc2nccc(=O)[nH]2)C1 (stereo not drawn) | 6 | -2 | 17 | -2 | -2
OC(CCN1CCCCC1)(c1ccccc1)C1CCCCC1 (stereo not drawn) | 1 | 5 | 9 | -4 | 1
COc1ccc(CN2CC(C(=O)NCCCN3CCOCC3)CC2=O)cc1 (stereo not drawn) | -4 | 21* | 32 | -3 | -1
O=[N+]([O-])c1ccccc1C=NOCc1ccccc1 | 2 | x | x | x | x
COc1ccc(C=NNC(=O)c2ccn[nH]2)cc1COc1ccc(F)cc1 | 2 | x | x | x | x
CC(C)(C)C(=O)Cn1ncc(N2CCCC2)c(Br)c1=O | 2 | -6 | 12 | -1 | 4
C=CCOc1ccc2ccccc2c1C=NO | -2 | x | x | x | x
CC(=NO)C(C)(C)Nc1cccc(Br)c1 | 4 | x | x | x | x
CNC(=O)C1=C(C)Nc2nc3ccccc3n2C1c1ccc(F)cc1 (stereo not drawn) | -4 | -5 | 1 | -2 | -2
O=C(Nc1ccc(Cl)cc1)/C(=C/c1ccc([N+](=O)[O-])cc1)c1nc2ccccc2s1 | x | x | 105* | x | x
CCOc1cccc(-c2c(C(=O)NN=Cc3ccsc3)nnn2-c2nonc2N)c1 | 3 | x | x | x | x
Oc1ccccc1C(Nc1nccs1)c1ccc2cccnc2c1O (stereo not drawn) | -2 | -3 | 71* | 2 | 0
Cc1nc(N)nc(N)c1/C=C/C(C)(C)c1ccc(Cl)cc1 | 2 | x | 77* | x | x
CN(CCO)c1cc(N2CCCCC2)c2nonc2c1[N+](=O)[O-] | 5 | 3 | 9 | 3 | -1
CC(C)(C)C(=O)[C@@H]1[C@@H]2C(=O)N(c3ccc4c(c3)OCCO4)C(=O)[C@@H]2C2c3ccccc3C=CN21 (stereo partly drawn) | 12 | 0 | -9 | -2 | 4
C=C(C)c1cccc(C(C)(C)NC(=O)N(Cc2ccccc2)Cc2ccco2)c1 | 1 | 1 | 83* | 9 | -3
SMILES | UCH37 inh | CTSL1 counter | CHOP inh | UPR XBP1 act | UPR CHOP act
Cc1cc(C)c(C)c(OCCCOc2cccc3cccnc23)c1 | -3 | 4 | 81* | -2 | 1
O=C(O)c1ccccc1-c1ccc(C=c2sc3nc4cc(Br)cnc4n3c2=O)o1 | 43* | x | x | x | x
CC1CCN(S(=O)(=O)c2ccc(NC(=O)Cn3nnc(-c4ccccc4)n3)cc2)CC1 | 2 | 0 | 35 | 2 | 0
CC(=O)Nc1cccc(C(C)=NNC(=O)c2ccc(CN3CCOCC3)cc2)c1 | 0 | x | x | x | x
Oc1oc(-c2ccccc2)nc1/C=N/c1ccccn1 | x | 71* | -13 | 0 | 3
CCOc1cccc(C=NNC(=O)C2CCCC2)c1O | -2 | x | x | x | x
Cc1ccc(C)c(OCC(=O)Nc2nc3ccc([N+](=O)[O-])cc3s2)c1C | 4 | 3 | 80* | 1 | -1
Cc1ccc(C(=O)NN=Cc2cc(C)n(-c3ccc(Br)cc3)c2C)cc1[N+](=O)[O-] | 0 | x | x | x | x
O=C(C[n+]1ccccc1)NN=Cc1c(F)cccc1Cl | 1 | x | x | x | x
O=C(Nc1cccc(C(F)(F)F)c1)c1cccnc1NCCc1ccccc1 | -61 | 1 | 75* | 3 | 4
CCOc1ccccc1NC(=O)c1cccc(NC(=O)CC(c2ccccc2)c2ccccc2)c1 | 1 | 18* | 45 | -4 | 0
CC1=NN(c2nc(-c3ccc(C)cc3)cs2)C(=O)C1N=Nc1ccc2ccccc2c1 (stereo not drawn) | 8 | -2 | -21 | 1 | 1
Cc1cc(N2CCCCCC2)nc2ccccc12 | -1 | 20* | -8 | -3 | 0
CC1(C)N([O-])c2cc([N+](=O)[O-])ccc2[N+]1=O | 57* | 0 | 40 | -1 | 1
O=C(CSc1nnc(SCc2ccccc2Cl)s1)NN=Cc1ccc(C(=O)O)cc1 | 3 | x | x | x | x
COc1ccccc1CNC(=O)CC(C)=NNC(=O)COc1ccc(C)cc1Br | 5 | x | x | x | x
COc1ccc(C=NNC(=O)c2ccncc2)cc1CN1CCCc2ccccc21 | 6 | x | x | x | x
Cc1ccc(CNC(=O)CO/N=C/c2ccc(C(C)(C)C)cc2)cc1 | x | -2 | 95* | -3 | -1
O=C(NCCN1CCCCCC1)C1CCC(CNS(=O)(=O)c2cccc3cccnc23)CC1 (stereo not drawn) | 5 | 39* | 11 | -1 | 1
O=C1Nc2ccc(Br)cc2C1(O)c1ccccc1 (stereo not drawn) | 2 | 9 | x | 1 | 1
O=S(=O)(NCc1ccccc1)c1ccc(S(=O)(=O)N2CCCCC2)cc1 | 7 | 0 | 72* | -1 | 1
CC(C)CC(NC(=O)C(CC(C)C)NC(=O)C(Cc1ccc(OCc2ccccc2)cc1)NC(=O)OC(C)(C)C)C(N)=O (stereo not drawn) | 2 | 5 | 94* | -2 | 0
COc1cc(/C=C2\SC(c3ccc(C)cc3)=NC2=O)cc(OC)c1O | 7 | 7 | 58 | 2 | 5
O=C(O)CCSc1ncnc2sc(-c3ccccc3)cc12 | -9 | 3 | 89* | -5 | -9
COc1ccc(NC(=S)NC(=O)c2ccc(Br)o2)cc1 | 4 | 1 | -45 | 6 | 6
SMILES | UCH37 inh | CTSL1 counter | CHOP inh | UPR XBP1 act | UPR CHOP act
COc1ccc(NC(=O)N(CCN2CCCC2)Cc2cc3cc(OC)c(OC)cc3[nH]c2=O)cc1 | -2 | 0 | 78* | 4 | 0
CCN(CC(=O)Nc1ccc2c(c1)CCC2)Cc1nc2ccccc2c(=O)[nH]1 | 0 | 6 | 71* | 3 | -2
CCC1CCCC1=NNC(=O)c1cc(C)[nH]n1 (stereo not drawn) | 1 | x | x | x | x
N#Cc1nc(COc2ccc(Cl)cc2)oc1NCc1ccc2c(c1)OCO2 | 5 | 2 | 73* | -2 | 3
FC(F)(F)c1cccc(-c2nnc(-c3ccccc3)c(N3CCOCC3)n2)c1 | 5 | 17* | 43 | 3 | -2
CCO/C=C1\N=C(c2ccc(F)cc2)OC1=O | 12 | 36* | 8 | -2 | 0
CNC(=O)CCc1nc(-c2ccc(C(C)(C)C)cc2)no1 | 3 | -4 | 94* | -7 | -9
